Only some compounds are listed: those with a hit (about 1.1% of all), similar ones and a draw of the others.
SKN-1 inh: suppressors of acrylamide-induced Pgst-4::GFP reporter in worms, primary screen, SKN-1 inhibitor project, whole organism, uHTS, GFP/RFP fluorescence ratio, strain VP596. inhibition, % at 21.8 µM. AID 624304, 2012. C. elegans VP596 Pgst-4::GFP/RFP ratio, 24 h. 0.49% of 360,000 active;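 active = interference check ratio from 0.5 to 1.5 plus GFP to RFP signal ratio inhibition reaching or exceeding a fixed threshold, cut at about 30% in these data, passing the limit was not always enough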
NPR1 activator: GC-A stimulated cGMP production enhancers – HEK293 GC-A cells, cGMP TR-FRET, EC30 ANP, primary screen | Atrial natriuretic peptide receptor 1 (Homo sapiens), P16066 | 0% at EC30 ANP, 100% saturating ANP | activation, % at 10 µM | 0.14% of 370,000 active | AID 1671463, 2021; in the data active = activation above about 40%
Target sequence (P16066 whole entry, looked up): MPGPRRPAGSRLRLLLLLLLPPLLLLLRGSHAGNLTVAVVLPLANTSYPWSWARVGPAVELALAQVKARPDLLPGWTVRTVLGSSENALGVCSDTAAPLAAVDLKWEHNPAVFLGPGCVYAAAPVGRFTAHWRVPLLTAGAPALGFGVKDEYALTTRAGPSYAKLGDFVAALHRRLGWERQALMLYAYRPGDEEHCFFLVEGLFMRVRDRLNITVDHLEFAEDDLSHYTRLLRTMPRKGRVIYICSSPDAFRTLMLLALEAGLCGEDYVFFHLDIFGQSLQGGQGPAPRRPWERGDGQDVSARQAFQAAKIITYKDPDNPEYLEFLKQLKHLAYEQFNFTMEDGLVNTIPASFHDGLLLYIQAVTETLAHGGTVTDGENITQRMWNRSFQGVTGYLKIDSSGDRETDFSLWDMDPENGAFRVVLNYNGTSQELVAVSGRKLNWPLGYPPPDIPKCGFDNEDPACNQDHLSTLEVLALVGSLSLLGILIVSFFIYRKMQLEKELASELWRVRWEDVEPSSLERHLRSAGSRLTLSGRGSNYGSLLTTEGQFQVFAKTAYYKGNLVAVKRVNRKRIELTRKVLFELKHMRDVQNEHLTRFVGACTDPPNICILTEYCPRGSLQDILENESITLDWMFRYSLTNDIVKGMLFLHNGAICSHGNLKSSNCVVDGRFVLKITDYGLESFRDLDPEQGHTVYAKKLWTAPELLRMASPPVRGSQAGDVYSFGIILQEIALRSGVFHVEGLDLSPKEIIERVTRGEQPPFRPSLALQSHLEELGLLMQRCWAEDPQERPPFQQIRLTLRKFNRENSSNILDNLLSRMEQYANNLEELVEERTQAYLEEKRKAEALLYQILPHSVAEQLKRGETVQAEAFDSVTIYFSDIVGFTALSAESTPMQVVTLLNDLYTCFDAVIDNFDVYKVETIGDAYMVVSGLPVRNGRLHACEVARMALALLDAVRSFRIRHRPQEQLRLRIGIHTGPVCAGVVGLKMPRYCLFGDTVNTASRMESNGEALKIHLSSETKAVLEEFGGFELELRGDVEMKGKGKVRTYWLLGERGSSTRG
A1 inh: caspase 3/7 activation in MEF A1-2A-BIM cells, primary screen, A1 inhibitor project, cell-based, luminescence, HTS | Caspase-Glo 3/7 luminescence, 3 h; percent of clofoctol response, vehicle zero | 0.066% of 330,000 active | caspase activation, % (concentration not given with the values);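 active = over half of replicate activation scores above 10%, or exactly half above 10 with the replicate mean above 10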
NPR2 activator: human GC-B receptor activators, primary screen, HEK293 GC-B cells, cGMP TR-FRET, EC30 CNP. 0% at EC30 CNP, 100% saturating CNP. activation, % at 10 µM. AID 1920062, 2024. 0.11% of 370,000 active. Atrial natriuretic peptide receptor 2 (Homo sapiens), P20594;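 active = activation at 10 µM reaching about 35% in either raw or pattern-adjusted values, limit read from the data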
Tb MetRS inh: T. brucei MetRS inhibitors, primary screen, biochemical, luminescence. purified T. brucei MetRS, ATP depletion, Kinase-Glo luminescence. AID 624268, 2012. 0.4% of 360,000 active. inhibition, % at 11.9 µM. methionyl-tRNA synthetase (Trypanosoma brucei brucei);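 active = inhibition above a per-plate cutoff of the control wells' mean inhibition plus 3 SD, cut at about 5.5% in these data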
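Test system – parasite MetRS enzyme · Reagent – substrates ATP, L-methionine and bulk Escherichia coli tRNA · Doses – 11.9 µM compound single dose, 0.9% DMSO · Times – 15 min enzyme-compound preincubation, 2 h reaction, 10 min detection, 25 °C · Signal – Kinase-Glo luminescence, ATP depletion format · Controls – DMSO-only wells as low control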
MT1-MMP act inh: blockers of MT1-MMP proenzyme processing, primary screen, HT1080 RFP-PRO-GFP cells, GFP/RFP fluorescence | GFP/RFP ratio fluorescence, overnight; percent of plate control window, DMSO zero | GFP/RFP ratio change, % at 20 µM | 0.061% of 360,000 active;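 active = GFP/RFP ratio change of at least 30% with cell ATP level not reduced by more than half and red fluorescence within 50% of control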
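system = RFP-PRO-GFP reporter HT1080 cells | dosing = 20 µM single dose, 1% DMSO | timing = overnight cell settling, then overnight compound exposure, 37 °C, 5% CO2 | read-out basis = GFP/RFP fluorescence ratio | controls = DMSO and RFP-L50D-GFP cell wells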
Tb MetRS conf: T. brucei MetRS inhibitors, confirmation, biochemical, luminescence; shares compounds with Tb MetRS inh; T. brucei MetRS enzyme, luminescence (ATP depletion); inhibition, % at 11.9 µM; 93% of 1,400 active; AID 624412, 2012; in the data active = inhibition above about 7%
Jurkat cytotox: Jurkat T cell cytotoxicity, cytotoxicity control for T. brucei MetRS inhibitor project, luminescence, high throughput; Jurkat cells viability, ATP luminescence; 12% of 1,400 active; shares compounds with Tb MetRS inh; inhibition, % at 8.3 µM; AID 624413, 2012; in the data active = inhibition above about 15%
TbMetRS FP orth: T. brucei MetRS inhibitors, orthogonal assay for T. brucei MetRS inhibitor project, biochemical, fluorescence polarization; shares compounds with Tb MetRS inh; purified T. brucei MetRS; inhibition, % at 11.9 µM; 44% of 1,400 active; in the data active = inhibition above about 17%
Large screens that a line does not name were inactive (follow-up assays come after a bar, where shown).

COc1cc(C(=O)NC2CCCCN(Cc3ccc(Cl)cc3)C2=O)cc(OC)c1OC (stereo not drawn)	none (no result: SKN-1 inh, A1 inh, Tb MetRS inh, MT1-MMP act inh)
S=C(NCc1cccnc1)Nc1cc(Cl)cc(Cl)c1	Tb MetRS inh 24 | Tb MetRS conf 52 | Jurkat cytotox inactive | TbMetRS FP orth 30
Cc1c(N=C2N=C(NC(=O)c3cccs3)c3ccccc32)c(=O)n(-c2ccccc2)n1C	SKN-1 inh 39, NPR1 activator 80
O=C(Nc1ccccc1)c1ccc(=O)n(Cc2ccc(F)c(F)c2)c1	Tb MetRS inh 9.6 | Tb MetRS conf 18 | Jurkat cytotox inactive | TbMetRS FP orth inactive
COC(=O)c1ccc(COc2ccc(/C=N/N3CCN(C)CC3)cc2)cc1	none
CN(C)c1cc(Nc2ccc(O)cc2)c([N+](=O)[O-])c2nonc12	none
O=C(CC(=O)c1ccccc1)c1ccccc1	none (no result: A1 inh)
N#Cc1c(N)[nH]c(=S)c(C#N)c1-c1ccccc1	none
CCOC(=O)c1cc(-c2csc(-c3cccc(Cl)c3)n2)on1	none
O=C(OC12CCCN(C1)/C(=C/c1cccc(Cl)c1)C2)c1ccc(Cl)cc1 (stereo not drawn)	none (no result: SKN-1 inh, A1 inh, Tb MetRS inh, MT1-MMP act inh)
Nc1ccc2nc(CCCCc3nc4ccccc4[nH]3)[nH]c2c1	Tb MetRS inh 9.3 | Tb MetRS conf 14 | Jurkat cytotox inactive | TbMetRS FP orth inactive
O=C(CCN1C(=O)/C(=C/c2ccccc2Cl)SC1=S)Nc1ccccc1C(=O)O	SKN-1 inh 39
Cc1c(NC(=O)C2CCCN(S(=O)(=O)c3ccccc3[N+](=O)[O-])C2)c(=O)n(-c2ccccc2)n1C (stereo not drawn)	none (no result: SKN-1 inh, A1 inh, Tb MetRS inh, MT1-MMP act inh)
CCn1c(SCC(=O)Nc2ccc(C(N)=O)cc2)nc2sc(C)c(C)c2c1=O	none (no result: SKN-1 inh, A1 inh, Tb MetRS inh, MT1-MMP act inh)
Cc1ccc(S(=O)(=O)N2CCN(CCc3ccccc3)CC2)c(C)c1	none
Cc1cc(C)nc(NS(=O)(=O)c2ccc(NC(=O)Nc3ccccc3)cc2)n1	Tb MetRS inh 13 | Tb MetRS conf 16 | Jurkat cytotox inactive | TbMetRS FP orth inactive
Cc1ccc(C2NC(=S)NC3=C2C(=O)CCC3)cc1 (stereo not drawn)	none
O=C(NCc1ccc(F)c(F)c1)C1C2C=CC3(CN(Cc4ccccc4)C(=O)C13)O2 (stereo not drawn)	none (no result: SKN-1 inh, A1 inh, Tb MetRS inh, MT1-MMP act inh)
COC(=O)C1CCN(C(=O)CN2CCC(C(=O)c3ccc(C)cc3)CC2)CC1	none (no result: SKN-1 inh, A1 inh, Tb MetRS inh, MT1-MMP act inh)
O=C(CCCC1=NS(=O)(=O)c2ccccc2N1)OCc1ccc(Cl)cc1	Tb MetRS inh 20 | Tb MetRS conf 44 | Jurkat cytotox inactive | TbMetRS FP orth inactive
Nc1nc2cc3ccccc3cc2[nH]c1=O	Tb MetRS inh 6.3 | Tb MetRS conf 5.8 | Jurkat cytotox inactive | TbMetRS FP orth inactive
COc1cc(CCC(=O)OCC(=O)Nc2ccc(Br)cc2F)cc(OC)c1OC	none
COCCCn1c(=O)c2ccccc2n(Cc2ccc(C)cc2)c1=O	none
COc1ccc(S(=O)(=O)NNC(=O)c2cc3cc4ccccc4nc3s2)cc1	Tb MetRS inh 5.8 | Tb MetRS conf 14 | Jurkat cytotox inactive | TbMetRS FP orth inactive
O=C(CSc1nc2ccccc2[nH]1)Nc1nc(-c2ccc(Br)cc2)cs1	Tb MetRS inh 20 | Tb MetRS conf 36 | Jurkat cytotox inactive | TbMetRS FP orth 71
CCCCNC(=O)C1(C(=O)c2ccc(OC)cc2)CC(c2ccccc2C(F)(F)F)=NO1 (stereo not drawn)	none (no result: SKN-1 inh, A1 inh, Tb MetRS inh, MT1-MMP act inh)
c1ccc(SCc2nc3ccccc3s2)nc1	none
Clc1cc(Cl)c2nc(N3CCCC3)sc2c1	SKN-1 inh 37
O=C(Cc1ccc(Cl)cc1)Nc1cc(S(=O)(=O)N2CCOCC2)ccc1N1CCCC1	Tb MetRS inh 39 | Tb MetRS conf 52 | Jurkat cytotox inactive | TbMetRS FP orth 28
S=C(NCc1ccncc1)Nc1cc(Cl)cc(Cl)c1	Tb MetRS inh 10 | Tb MetRS conf 23 | Jurkat cytotox inactive | TbMetRS FP orth inactive
C=CCN1[C@H](C)COc2cccc(F)c2S1(=O)=O	none (no result: SKN-1 inh, A1 inh, Tb MetRS inh, MT1-MMP act inh)
O=C(CC(=O)Nc1ccc(Br)cc1)Nc1ccc(Br)cc1	Tb MetRS inh 7.0 | Tb MetRS conf 11 | Jurkat cytotox inactive | TbMetRS FP orth inactive
COc1cc(NC(=O)c2ccccn2)ccc1NC(=O)c1ccccc1Cl	none (no result: SKN-1 inh, A1 inh, Tb MetRS inh, MT1-MMP act inh)
Cc1cc(NS(=O)(=O)c2ccc(NC(=O)Nc3ccccc3)cc2)no1	Tb MetRS inh 8.4 | Tb MetRS conf 16 | Jurkat cytotox inactive | TbMetRS FP orth inactive
Cn1c(CC(=O)Nc2ccccc2F)nnc1SCC(=O)NC1CCCCC1	Tb MetRS inh 79 | Tb MetRS conf inactive | Jurkat cytotox inactive | TbMetRS FP orth inactive
CC(C)(C)OC(=O)NCc1ccccc1/C=C/S(=O)(=O)NCCc1ccccc1	none (no result: SKN-1 inh, A1 inh, Tb MetRS inh, MT1-MMP act inh)
Brc1cccc(CNc2nc3ccccc3n2CCN2CCOCC2)c1	Tb MetRS inh 7.5 | Tb MetRS conf 20 | Jurkat cytotox inactive | TbMetRS FP orth inactive
Cc1ccc(OCc2nnc(SCc3nc4ccccc4[nH]3)n2Cc2ccco2)cc1	Tb MetRS inh 35 | Tb MetRS conf 62 | Jurkat cytotox inactive | TbMetRS FP orth 34
CCOC(=O)C1=C(COC(=O)c2c(OC)cccc2OC)NC(=O)NC1C (stereo not drawn)	none
C[C@H]1[C@H](c2ccccc2)OC(O)([C@H](Cc2ccccc2)NC(=O)OC(C)(C)C)CN1C (stereo partly drawn)	none (no result: SKN-1 inh, A1 inh, Tb MetRS inh, MT1-MMP act inh)
CN(CC#CC1=CCCCC1)/C(N)=N/C(=O)OCc1ccccc1	none (no result: SKN-1 inh, A1 inh, Tb MetRS inh, MT1-MMP act inh)
CC1CCCCN1S(=O)(=O)c1ccc(C(=O)Nc2sccc2C(N)=O)cc1 (stereo not drawn)	SKN-1 inh 40
Cc1ccc(NC(=O)c2cc(N3C(=O)CCC3=O)ccc2N2CCOCC2)cc1	none
C=CC(=O)Nc1cccc(Oc2ncnc3[nH]cc(-c4cnc5ccccc5c4)c23)c1	Tb MetRS inh 8.6 | Tb MetRS conf 30 | Jurkat cytotox inactive | TbMetRS FP orth 21
CCOc1ccccc1NC(=O)C(CC(C)C)NC(=O)C1CCC(C)CC1 (stereo not drawn)	SKN-1 inh 41
Cc1cc(C)cc(C(=O)OCCCN(C)C2CN(Cc3cn(Cc4ccc([N+](=O)[O-])cc4)nn3)S(=O)(=O)C2)c1 (stereo not drawn)	none (no result: SKN-1 inh, A1 inh, Tb MetRS inh, MT1-MMP act inh)
CCn1c(COc2ccc(Cl)cc2)nnc1SCc1nc2ccccc2[nH]1	Tb MetRS inh 54 | Tb MetRS conf 58 | Jurkat cytotox inactive | TbMetRS FP orth 36
Cc1cccc(NC(=O)/C(C#N)=C/c2ccc[nH]2)c1C	none
OC(COc1ccc2cc(Br)ccc2c1)Cn1ccnc1 (stereo not drawn)	Tb MetRS inh 6.2 | Tb MetRS conf 13 | Jurkat cytotox inactive | TbMetRS FP orth 24

Assay outcomes deposited in PubChem by several laboratories.
